# Measurements pooled from the literature.
# Lines come from different studies, so protocols differ.
# Target: Histamine H2 receptor (HRH2, Homo sapiens, UniProt P25021)
# Concentration: 10 µM
Compound,effect on,method,quantity,value
COc1ccc(S(=O)(=O)N2CCCCC2)cc1C,ligand displacement,radioligand,inhibition,< 30%
CCN(CC)CCCC[C@H](NC(=O)[C@H](CC(C)C)NC(=O)[C@H](C)NC(=O)[C@H](Cc1ccccc1)NC(=O)c1ccc(C(C)(C)C)cc1)C(=O)N[C@@H](CO)C(=O)OC,ligand displacement,radioligand,inhibition,1%
CC(C)N1CCC[C@H]1CNC(=O)c1cn(C2CCCC2)c(=O)c2c1c1ccccc1n2C,ligand displacement,radioligand,inhibition,25%
c1ccc(C(NCCNC(c2ccccc2)c2ccccc2)c2ccccc2)cc1,cell-free assay,,inhibition,99%
N#CC1(c2ccccn2)CCN(Cc2cc(C(=O)O)c(=O)n3ccccc23)CC1,cell-free assay,,inhibition,11.7%
COCc1c(-c2cc3cc(C)cc(OC)c3s2)c2c(N)ncnn2c1CN1CCNC(=O)C1,ligand displacement,radioligand,inhibition,-8%
Nc1ncc(-c2nc(N3CCOCC3)nc(N3CCOCC3)n2)c(C(F)F)n1,cell-free assay,radioligand,remaining signal,106%
C[C@H](C(=O)N[C@H]1COc2ccccc2[C@@H]1S(C)(=O)=O)c1ccc(F)cc1,cell-free assay,,inhibition,-11%
CCCCCCCCCCCC(=O)OC[C@@H](COP(=O)(O)OCCNC(=O)c1ccc(Cn2c(=O)[nH]c3c(N)nc(OCCOC)nc32)cc1)OC(=O)CCCCCCCCCCC,ligand displacement,radioligand,inhibition,40%
Cn1cncc1[C@@](O)(COc1ccc(C#N)cc1-c1ccc(OC(F)(F)F)cc1)c1ccc(C#N)cc1,ligand displacement,,inhibition,5.38%
CC(C)Cn1cnc2c(N)nc3ccccc3c21,ligand displacement,radioligand,inhibition,63%
Clc1ccc2c(C3CCN(CCc4c[nH]c5ccccc45)CC3)c[nH]c2c1,ligand displacement,radioligand,inhibition,53%
